Data on seven molecules can be found in article PMC4371781 (Biochemistry, 2015).

The target in series [1] is T1, RbAB (pocket domain of Rb) (Homo sapiens, UniProt P06400, A635F/DEL582-633/S634E).
T1 sequence (P06400 with tags, fused parts or gaps DEL582-633/S634E/A635F limits assumed): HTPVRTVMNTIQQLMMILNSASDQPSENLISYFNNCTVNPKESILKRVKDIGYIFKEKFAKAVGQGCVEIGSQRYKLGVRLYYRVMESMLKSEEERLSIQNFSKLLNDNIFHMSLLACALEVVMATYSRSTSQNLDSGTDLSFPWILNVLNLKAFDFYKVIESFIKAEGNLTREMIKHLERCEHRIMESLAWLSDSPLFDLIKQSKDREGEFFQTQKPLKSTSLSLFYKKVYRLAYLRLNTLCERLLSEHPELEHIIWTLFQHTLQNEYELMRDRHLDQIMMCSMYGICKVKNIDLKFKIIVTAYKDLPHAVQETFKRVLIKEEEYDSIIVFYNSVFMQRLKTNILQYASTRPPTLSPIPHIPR
As to the kind of experiment: Fluorescence anisotropy, direct binding assay. The procedure, abridged: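 Assays ran in PBS pH 7.5 with 2.5 mM DTT. Labelled peptide was held constant while RbAB was varied: 0.33 μM FITC-RIZ(254–267) at 25 °C, or 0.40 μM FITC-RIZ(309–319) at 20 °C. FITC was attached at the N-terminus via an aminohexanoyl spacer, with amidated C-termini. TCSPC steady-state anisotropy was corrected with a bound/free quantum-yield ratio (0.65 μM peptide ± 32.5 μM RbAB). Kd was fitted by nonlinear least squares with 95% confidence intervals.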
A general note: Fluorescence polarisation rises when a labelled molecule tumbles more slowly, as on binding a larger partner.

The target of series [2] is T1, RbAB (pocket domain of Rb). As to the kind of experiment: Competition-based ITC. In kind it is binding. The method, boiled down: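 RbAB (Rb residues 372–581 and 636–787 joined by an EF linker, GS N-terminus) was expressed as a GST fusion in E. coli and thrombin-cleaved. At 25 °C in 20 mM Tris pH 7.5, 140 mM NaCl and 2 mM β-mercaptoethanol, the RIZ 297–341 fragment (1154 or 984 μM) was titrated into RbAB (20 or 9 μM). RbAB was pre-mixed with excess competitor: 650 μM FITC-RIZ(254–267) or 459 μM RIZ 197–269 fragment. Kd was derived from the apparent association constant with a competition equation.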

Series [3] addresses T1, RbAB (pocket domain of Rb). As to the kind of experiment: NMR-monitored titration, 1H–15N HSQC of 15N-labeled RIZ constructs with RbAB. In kind it is binding. To be noted: for residues most affected by RbAB binding (loss of HSQC peak volume): 1H–15N HSQC, PBS pH 7.5, 2.5 mM DTT, 25 °C.
Series [4] has as its target HDAC1 LXCXE-like sequence LXCXE-like sequence (Homo sapiens) (UniProt Q13547). To be noted: cited from earlier work.
The target of series [5] is T1, RbAB (pocket domain of Rb). As to the kind of experiment: Isothermal titration calorimetry, direct binding of RbAB. The procedure, abridged:
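RbAB (GST-fusion from E. coli, thrombin-cleaved) was injected stepwise into the cell at 25 °C in 20 mM Tris pH 7.5, 140 mM NaCl and 2 mM β-mercaptoethanol. Titrations were 486 μM RbAB into 28 μM full acidic region (AR), and 524 μM RbAB into 39 μM RIZ 197–269 or 48 μM RIZ 297–341 fragment. Heats of binding were recorded and fitted to a single-binding-site model.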
For orientation: ITC needs no label: the signal is the heat of the interaction.

Series [6] is described as follows: NMR structural characterization of AR. The class given is physicochemical.
In series [7] the target is T2, AR-N (N-terminal part of the acidic region of RIZ, residues 197-269) (human, UniProt Q13029 197-269).
T2 sequence: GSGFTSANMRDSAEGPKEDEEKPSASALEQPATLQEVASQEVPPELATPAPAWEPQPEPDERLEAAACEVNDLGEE
As to the kind of experiment: fluorescence polarisation.

The target in the next series is T3, FITC-RIZ(309-319) (human, SMILES …).
T3 peptide: {FITC-Ahx}-EIRCDEKPEDL-NH2
As to the kind of experiment: fluorescence polarisation.

The next series has as its target T4, FITC-RIZ(254-267) (human).
T4 peptide: {FITC′-Ahx}-ERLEAAACEVNDLG-NH2
As to the kind of experiment: fluorescence polarisation.

For series [8], the target named is T2, AR-N (N-terminal part of the acidic …). Nature of the series: ITC.
Setting [9] is: from 13Cα, 13Cβ, 1Hα chemical shifts, PBS pH 7.5, 25 °C.

Where a SMILES comes first, the peptide text is derived from it. Primed or numbered codes have the meaning given here. The star is where a group is joined. FITC = O=C1OC2(c3ccc(O)cc3Oc3cc(O)ccc32)c2ccc(NC(=S)*)cc21; FITC′ = fluorescein; Ahx = NCCCCCC(=O)O

As for `CC(C)C[C@H](NC(=O)[C@H](CC(=O)O)NC(=O)[C@H](CC(N)=O)NC(=O)[C@@H](NC(=O)[C@H](CCC(=O)O)NC(=O)[C@H](CS)NC(=O)[C@H](C)NC(=O)[C@H](C)NC(=O)[C@H](C)NC(=O)[C@H](CCC(=O)O)NC(=O)[C@H](CC(C)C)NC(=O)[C@H](CCCNC(=N)N)NC(=O)[C@H](CCC(=O)O)NC(=O)CCCCCNC(=S)Nc1ccc2c(c1)C(=O)OC21c2ccc(O)cc2Oc2cc(O)ccc21)C(C)C)C(=O)NCC(N)=O` [FITC-RIZ(254–267)] ({FITC-Ahx}-ERLEAAACEVNDLG-NH2), the Kd was around 170 µM in [1] and 70 ± 10 µM in series [2].

As to “EIRCDEKPEDL [peptide containing the IRCDE motif]”, the “effect of competitor peptide on AR signals in presence of RbAB” value in series [3] (86 μM 15N-labeled AR, ~2-fold molar excess RbAB, 34-fold molar excess of RIZ(309–319) peptide, PBS pH 7.5, 25 °C) was “the intensity of all AR signals was restored”.

On to “Rb pocket domain pocket domain (from UniProt P06400)”, for which the Kd in series [4] is 10 µM.

Molecule `CC[C@H](C)[C@H](NC(=O)[C@H](CCC(=O)O)NC(=O)CCCCCNC(=S)Nc1ccc2c(c1)C(=O)OC21c2ccc(O)cc2Oc2cc(O)ccc21)C(=O)N[C@@H](CCCNC(=N)N)C(=O)N[C@@H](CS)C(=O)N[C@@H](CC(=O)O)C(=O)N[C@@H](CCC(=O)O)C(=O)N[C@@H](CCCCN)C(=O)N1CCC[C@H]1C(=O)N[C@@H](CCC(=O)O)C(=O)N[C@@H](CC(=O)O)C(=O)N[C@@H](CC(C)C)C(N)=O` [FITC-RIZ(309–319)] ({FITC-Ahx}-EIRCDEKPEDL-NH2) had an equilibrium dissociation constant (Kd) in series [1] of around 0.36 µM.

B1: AR-N: recombinant protein, residues 197–269 (FTSA⋯LGEE) of RIZ preceded by three extraneous amino acids (GSG) (protein)
chain: T2 sequence
modifications: left off: GST, N-terminal, cleaved
In the case of B1, the “heat/enthalpy of binding to RbAB (in words)” value in [5] (ITC, 25 °C, Tris pH 7.5) is recorded as “little or no heat is released”. In addition, the “residues most affected by RbAB binding (loss of HSQC peak volume)” value in series [3] is “Residues 255–267 in AR-N”.

B2: AR: recombinant AR protein, residues 197–341 of human RIZ (FTSA⋯TPAM) preceded by four extraneous amino acids (GSPE) (protein)
chain: GSPEFTSANMRDSAEGPKEDEEKPSASALEQPATLQEVASQEVPPELATPAPAWEPQPEPDERLEAAACEVNDLGEEEEEEEEEDEEEEEDDDDDELEDEGEEEASMPNENSVKEPEIRCDEKPEDLLEEPKTTSEETLEDCSEVTPAM
modifications: left off: GST, end not stated, cleaved
Take B2: the “affinity for pocket domain of Rb (in words)” value in series [5] (purified components, ITC and fluorescence anisotropy) is given as “submicromolar affinity”. Further, the “residues most affected by RbAB binding (loss of HSQC peak volume)” value in series [3] was “Residues 306–322 ([…]) were the most affected by RbAB binding”. For the same molecule, the “exchange between free and bound forms with RbAB” value in series [3] (15N-labeled AR, increasing RbAB, PBS pH 7.5, 25 °C) is “consistent with exchange between the free and bound forms on an intermediate time scale”. Moreover, in series [3] (displacement by large excess of peptide containing IRCDE motif), the “specificity of binding to RbAB” value is given as “AR binding to RbAB is specific”. Also, the “structural state in solution” value in series [6] (NMR, PBS pH 7.5, 2.5 mM DTT, 25 °C) is “consistent with AR being intrinsically disordered”. For the same molecule, in [6] (setting [9]), the “SSP scores: virtually no residues higher than” value is given as at most 0.2 and the “SSP scores: virtually no residues lower than” value is listed as at least −0.2.

B3: RbAB (pocket domain of the retinoblastoma protein, cyclin boxes A and B joined by a two-residue linker) (domain or fragment, human)
chain: GSHTPVRTVMNTIQQLMMILNSASDQPSENLISYFNNCTVNPKESILKRVKDIGYIFKEKFAKAVGQGCVEIGSQRYKLGVRLYYRVMESMLKSEEERLSIQNFSKLLNDNIFHMSLLACALEVVMATYSRSTSQNLDSGTDLSFPWILNVLNLKAFDFYKVIESFIKAEGNLTREMIKHLERCEHRIMESLAWLSDSPLFDLIKQSKDREGEFFQTQKPLKSTSLSLFYKKVYRLAYLRLNTLCERLLSEHPELEHIIWTLFQHTLQNEYELMRDRHLDQIMMCSMYGICKVKNIDLKFKIIVTAYKDLPHAVQETFKRVLIKEEEYDSIIVFYNSVFMQRLKTNILQYASTRPPTLSPIPHIPR
With B3, the Kd in [7] is 90 µM; with FITC-RIZ(309-319), 0.36 µM; in the series with FITC-RIZ(254-267), 170 µM; in [8] it was 45 ± 20 µM.

A word on the Kd: it is the free concentration of one partner at which half of the binding sites on the other are occupied at equilibrium, for simple one-to-one binding.
